Values after ≈ are worked out from the molar mass of the structure shown.
Key:
Format in all cases: functional
Lichtheimia corymbifera = test: Antimicrobial activity against Mycocladus corymbiferus by broth microdilution method
Summary of the method: (§1)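 Filamentous fungus clinical isolates tested by the AFST-EUCAST reference broth microdilution method for moulds. For echinocandins, the endpoint was the minimum effective concentration: the lowest drug concentration giving aberrant hyphal growth, read with an inverted microscope.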

Aspergillus = test: Antimicrobial activity against Aspergillus spp. by broth microdilution method
Summary of the method: (§2)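 Clinical mould isolates, tested by broth microdilution using the AFST-EUCAST reference method for filamentous fungi. For echinocandins, the endpoint was the minimum effective concentration: the lowest drug concentration giving aberrant hyphal growth, read with an inverted microscope.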

Fusarium proliferatum = test: Antimicrobial activity against Fusarium proliferatum by broth microdilution method; summary of the method: as §2
[1] = Antimicrobial activity against Hormographiella aspergillata by broth microdilution method; conditions: Coprinopsis cinerea; summary of the method: as §1
Paecilomyces variotii = test: Antimicrobial activity against Paecilomyces variotii by broth microdilution method; summary of the method: as §1
Lecythophora hoffmannii = test: Antimicrobial activity against Lecythophora hoffmannii by broth microdilution method; conditions: Coniochaeta hoffmannii; summary of the method: as §1
Candida tropicalis = test: Antimicrobial activity against Candida tropicalis by broth microdilution method
Summary of the method: (§3)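 Clinical isolates from human patients, tested by broth microdilution using the AFST-EUCAST reference procedure for fermentative yeasts. The MIC was read per that reference method.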

Coprinellus domesticus = test: Antimicrobial activity against Hormographiella verticillata by broth microdilution method; summary of the method: as §1
Trichosporon asahii = test: Antimicrobial activity against Trichosporon asahii by broth microdilution method
Summary of the method: (§4)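 Nonfermentative yeast clinical isolates (Rhodotorula, Trichosporon) tested by broth microdilution. The EUCAST yeast recommendations were followed strictly, with one minor modification to improve growth. MIC was read as the endpoint.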

Fennellia nivea = test: Antimicrobial activity against Aspergillus niveus by broth microdilution method; summary of the method: as §2
[Candida] inconspicua = Antimicrobial activity against Candida inconspicua by broth microdilution method; conditions: Pichia inconspicua; summary of the method: as §3
Yarrowia lipolytica = test: Antimicrobial activity against Yarrowia lipolytica by broth microdilution method
Nakaseomyces glabratus = test: Antimicrobial activity against Candida glabrata by broth microdilution method; summary of the method: as §3
Beauveria bassiana = test: Antimicrobial activity against Beauveria bassiana by broth microdilution method; summary of the method: as §2
Naganishia albida = test: Antimicrobial activity against Cryptococcus albidus by broth microdilution method
Summary of the method: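 Clinical isolates of nonfermentative yeasts, tested by broth microdilution following EUCAST recommendations. The only change from that method was a minor modification to improve growth.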

Candida orthopsilosis = test: Antimicrobial activity against Candida orthopsilosis by broth microdilution method; conditions: Lodderomyces orthopsilosis; summary of the method: as §3
Aspergillus terreus = test: Antimicrobial activity against Aspergillus terreus by broth microdilution method; summary of the method: as §2
Pichia kudriavzevii = test: Antimicrobial activity against Candida krusei by broth microdilution method; summary of the method: as §3
Kluyveromyces marxianus = test: Antimicrobial activity against Candida kefyr by broth microdilution method; summary of the method: as §3
Neurospora sitophila = test: Antimicrobial activity against Chrysonilia sitophila by broth microdilution method; summary of the method: as §2
Mucor = test: Antimicrobial activity against Mucor spp.by broth microdilution method; summary of the method: as §1
Candida parapsilosis = test: Antimicrobial activity against Candida parapsilosis by broth microdilution method; conditions: Lodderomyces parapsilosis; summary of the method: as §3
Hortaea werneckii = test: Antimicrobial activity against Hortaea werneckii by broth microdilution method
Scedosporium apiospermum = test: Antimicrobial activity against Scedosporium apiospermum by broth microdilution method; summary of the method: as §1
Magnusiomyces capitatus = test: Antimicrobial activity against Dipodascus capitatus by broth microdilution method
Rhodotorula glutinis = test: Antimicrobial activity against Rhodotorula glutinis by broth microdilution method; summary of the method: as §4
Rhizopus arrhizus = test: Antimicrobial activity against Rhizopus oryzae by broth microdilution method; summary of the method: as §1
[2] = tested on: Cladophialophora bantiana; test: Antimicrobial activity against Cladophialophora bantiana by broth microdilution method; summary of the method: as §2
Candida albicans = test: Antimicrobial activity against Candida albicans by broth microdilution method; summary of the method: as §3
Lomentospora prolificans = test: Antimicrobial activity against Scedosporium prolificans by broth microdilution method; summary of the method: as §1
[3] = tested on: Cunninghamella bertholletiae; test: Antimicrobial activity against Cunninghamella bertholletiae by broth microdilution method; summary of the method: as §2
[4] = tested on: Kazachstania pintolopesii; test: Antimicrobial activity against Candida pintolopesii by broth microdilution method; conditions: Arxiozyma pintolopesii; summary of the method: as §3
Fusarium solani = test: Antimicrobial activity against Fusarium solani by broth microdilution method; summary of the method: as §1
Aspergillus flavus = test: Antimicrobial activity against Aspergillus flavus by broth microdilution method; summary of the method: as §2
Aureobasidium pullulans = test: Antimicrobial activity against Aureobasidium pullulans by broth microdilution method
Clavispora lusitaniae = test: Antimicrobial activity against Candida lusitaniae by broth microdilution method; summary of the method: as §3
Wickerhamomyces anomalus = test: Antimicrobial activity against Candida pelliculosa by broth microdilution method; conditions: Hansenula anomala; summary of the method: as §3
Cladosporium = test: Antimicrobial activity against Cladosporium spp. by broth microdilution method; summary of the method: as §2
Debaryomyces hansenii = test: Antimicrobial activity against Candida famata by broth microdilution method; summary of the method: as §3
Fusarium equiseti = test: Antimicrobial activity against Fusarium equiseti by broth microdilution method; summary of the method: as §2
[Candida] intermedia = Antimicrobial activity against Candida intermedia by broth microdilution method; conditions: Sungouiella intermedia; summary of the method: as §3

SMILES: C[C@@H](c1ncncc1F)[C@](O)(Cn1cncn1)c1ccc(F)cc1F [VORICONAZOLE]
- MIC50 (Lichtheimia corymbifera): > 8 µg/mL
- MIC90 (Lichtheimia corymbifera): > 8 µg/mL
- MIC50 (Aspergillus): 0.25 µg/mL (≈ 0.716 µM)
- MIC90 (Aspergillus): > 8 µg/mL
- MIC50 (Fusarium proliferatum): 8 µg/mL (≈ 22.9 µM)
- MIC90 (Fusarium proliferatum): 8 µg/mL (≈ 22.9 µM)
- MIC50 [1]: 4 µg/mL (≈ 11.5 µM)
- MIC90 [1]: > 8 µg/mL
- MIC50 (Paecilomyces variotii): 1 µg/mL (≈ 2.86 µM)
- MIC90 (Paecilomyces variotii): > 8 µg/mL
- MIC50 (Lecythophora hoffmannii): 0.06 µg/mL (≈ 0.172 µM)
- MIC90 (Lecythophora hoffmannii): > 8 µg/mL
- MIC50 (Candida tropicalis): 0.03 µg/mL (≈ 0.0859 µM)
- MIC90 (Candida tropicalis): 0.12 µg/mL (≈ 0.344 µM)
- MIC50 (Coprinellus domesticus): 4 µg/mL (≈ 11.5 µM)
- MIC90 (Coprinellus domesticus): > 8 µg/mL
- MIC50 (Trichosporon asahii): 0.25 µg/mL (≈ 0.716 µM)
- MIC90 (Trichosporon asahii): > 8 µg/mL
- MIC50 (Fennellia nivea): 0.25 µg/mL (≈ 0.716 µM)
- MIC90 (Fennellia nivea): > 8 µg/mL
- MIC50 ([Candida] inconspicua): 0.12 µg/mL (≈ 0.344 µM)
- MIC90 ([Candida] inconspicua): > 8 µg/mL
- MIC50 (Yarrowia lipolytica): 0.5 µg/mL (≈ 1.43 µM)
- MIC90 (Yarrowia lipolytica): 2 µg/mL (≈ 5.73 µM)
- MIC50 (Nakaseomyces glabratus): 0.12 µg/mL (≈ 0.344 µM)
- MIC90 (Nakaseomyces glabratus): 1 µg/mL (≈ 2.86 µM)
- MIC50 (Beauveria bassiana): 4 µg/mL (≈ 11.5 µM)
- MIC90 (Beauveria bassiana): > 8 µg/mL
- MIC50 (Naganishia albida): 0.5 µg/mL (≈ 1.43 µM)
- MIC90 (Naganishia albida): > 8 µg/mL
- MIC50 (Candida orthopsilosis): 0.12 µg/mL (≈ 0.344 µM)
- MIC90 (Candida orthopsilosis): > 8 µg/mL
- MIC50 (Aspergillus terreus): 1 µg/mL (≈ 2.86 µM)
- MIC90 (Aspergillus terreus): 2 µg/mL (≈ 5.73 µM)
- MIC50 (Pichia kudriavzevii): 0.25 µg/mL (≈ 0.716 µM)
- MIC90 (Pichia kudriavzevii): 0.5 µg/mL (≈ 1.43 µM)
- MIC50 (Kluyveromyces marxianus): 0.02 µg/mL (≈ 0.0573 µM)
- MIC90 (Kluyveromyces marxianus): 0.02 µg/mL (≈ 0.0573 µM)
- MIC50 (Neurospora sitophila): 4 µg/mL (≈ 11.5 µM)
- MIC90 (Neurospora sitophila): > 8 µg/mL
- MIC50 (Mucor): > 8 µg/mL
- MIC90 (Mucor): > 8 µg/mL
- MIC50 (Candida parapsilosis): 0.02 µg/mL (≈ 0.0573 µM)
- MIC90 (Candida parapsilosis): 0.02 µg/mL (≈ 0.0573 µM)
- MIC50 (Hortaea werneckii): 0.06 µg/mL (≈ 0.172 µM)
- MIC90 (Hortaea werneckii): > 8 µg/mL
- MIC50 (Scedosporium apiospermum): 0.5 µg/mL (≈ 1.43 µM)
- MIC90 (Scedosporium apiospermum): 2 µg/mL (≈ 5.73 µM)
- MIC50 (Magnusiomyces capitatus): 0.5 µg/mL (≈ 1.43 µM)
- MIC90 (Magnusiomyces capitatus): 1 µg/mL (≈ 2.86 µM)
- MIC50 (Rhodotorula glutinis): 0.5 µg/mL (≈ 1.43 µM)
- MIC90 (Rhodotorula glutinis): > 8 µg/mL
- MIC50 (Rhizopus arrhizus): > 8 µg/mL
- MIC90 (Rhizopus arrhizus): > 8 µg/mL
- MIC50 [2]: 0.06 µg/mL (≈ 0.172 µM)
- MIC90 [2]: > 8 µg/mL
- MIC50 (Candida albicans): 0.02 µg/mL (≈ 0.0573 µM)
- MIC90 (Candida albicans): 0.02 µg/mL (≈ 0.0573 µM)
- MIC50 (Lomentospora prolificans): > 8 µg/mL
- MIC90 (Lomentospora prolificans): > 8 µg/mL
- MIC50 [3]: > 8 µg/mL
- MIC90 [3]: > 8 µg/mL
- MIC50 [4]: 0.12 µg/mL (≈ 0.344 µM)
- MIC90 [4]: > 8 µg/mL
- MIC50 (Fusarium solani): > 8 µg/mL
- MIC90 (Fusarium solani): 4 µg/mL (≈ 11.5 µM)
- MIC50 (Aspergillus flavus): 1 µg/mL (≈ 2.86 µM)
- MIC90 (Aspergillus flavus): 2 µg/mL (≈ 5.73 µM)
- MIC50 (Aureobasidium pullulans): 0.06 µg/mL (≈ 0.172 µM)
- MIC90 (Aureobasidium pullulans): > 8 µg/mL
- MIC50 (Clavispora lusitaniae): 0.02 µg/mL (≈ 0.0573 µM)
- MIC90 (Clavispora lusitaniae): 0.02 µg/mL (≈ 0.0573 µM)
- MIC50 (Wickerhamomyces anomalus): 0.12 µg/mL (≈ 0.344 µM)
- MIC90 (Wickerhamomyces anomalus): > 8 µg/mL
- MIC50 (Cladosporium): 0.06 µg/mL (≈ 0.172 µM)
- MIC90 (Cladosporium): > 8 µg/mL
- MIC50 (Debaryomyces hansenii): 0.12 µg/mL (≈ 0.344 µM)
- MIC90 (Debaryomyces hansenii): > 8 µg/mL
- MIC50 (Fusarium equiseti): 4 µg/mL (≈ 11.5 µM)
- MIC90 (Fusarium equiseti): > 8 µg/mL
- MIC50 ([Candida] intermedia): 0.12 µg/mL (≈ 0.344 µM)
- MIC90 ([Candida] intermedia): > 8 µg/mL
